High-throughput results: PubChem BioAssay, The Scripps Research Institute Molecular Screening Center
Sampled rows, rich in hits. Any-hit rate of the full collection: about 1.8%.
CHRM4 antagonist: human M4 muscarinic receptor antagonists, primary screen, CHO cells, Fluo-8 calcium fluorescence. Muscarinic acetylcholine receptor M4 (Homo sapiens), P08173. CHO-hM4 cells, ACh EC80. inhibition, % at 3 µM. 360,000 tested, 0.73% active. AID 624125, 2012;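 active = inhibition above its plate's cutoff, the mean inhibition of sample wells plus 3 SD, cut at about 27% in these data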;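 note: 0% = acetylcholine EC80 with DMSO and 100% = DMSO without agonist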
CHRM5 PAM: human M5 muscarinic receptor positive allosteric modulators, primary screen, CHO-K1 cells, Fluo-8 calcium fluorescence; activation, % at 3 µM; Muscarinic acetylcholine receptor M5 (Homo sapiens), P08912; CHO-K1 hM5, ACh EC20 PAM; 0% = ACh EC20, 100% = ACh EC100; 360,000 tested, 0.3% active;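 active = activation above the run cutoff, the mean activation of all test compounds plus 3 SD, cut at about 18% in these data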
Target sequence (P08912 whole entry, looked up): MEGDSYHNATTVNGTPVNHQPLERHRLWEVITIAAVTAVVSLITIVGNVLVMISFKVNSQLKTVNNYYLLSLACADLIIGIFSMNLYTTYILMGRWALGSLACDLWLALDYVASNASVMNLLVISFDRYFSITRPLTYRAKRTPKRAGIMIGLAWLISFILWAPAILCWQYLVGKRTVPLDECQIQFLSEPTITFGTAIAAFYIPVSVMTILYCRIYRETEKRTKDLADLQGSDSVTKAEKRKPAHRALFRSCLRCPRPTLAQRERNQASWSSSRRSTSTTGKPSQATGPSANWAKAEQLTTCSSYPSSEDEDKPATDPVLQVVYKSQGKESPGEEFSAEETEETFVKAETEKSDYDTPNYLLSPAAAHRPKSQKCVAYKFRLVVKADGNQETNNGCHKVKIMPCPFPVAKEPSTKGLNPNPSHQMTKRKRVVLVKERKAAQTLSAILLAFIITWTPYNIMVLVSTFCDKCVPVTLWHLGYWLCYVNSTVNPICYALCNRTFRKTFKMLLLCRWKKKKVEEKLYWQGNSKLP
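Probe or stimulus: acetylcholine, EC20 level; Assay system: human M5 receptor in CHO-K1 cells; Schedule: compound preincubation 140 s before EC20 acetylcholine addition; Technique: intracellular calcium via Fluo-8 fluorescence; Dosing: single-point, 3 µM nominal; Read-out basis: percent activation from peak-over-basal fluorescence ratio, scaled EC20-to-EC100 acetylcholine; Repeats: one well per compound, no replicates.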
M5 ag: human M5 muscarinic receptor agonists, primary screen, CHO-K1 cells, Fluo-8 calcium fluorescence | Muscarinic acetylcholine receptor M5 (Homo sapiens), P08912 | CHO-K1 hM5 cells; 0% DMSO wells, 100% maximal acetylcholine response | activation, % at 3 µM | 360,000 tested, 0.19% active;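 active = activation above the run's mean over test compounds plus 3 SD, cut at about 23% in these data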;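 note: signal is peak over basal fluorescence ratio across the kinetic read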
M4 PAM: human M4 muscarinic receptor positive allosteric modulators, primary screen, CHO-K1 cells, Fluo-8 calcium fluorescence; Muscarinic acetylcholine receptor M4 (Homo sapiens), P08173; CHO-K1 hM4/Gqi5, ACh EC20; 0% = ACh EC20, 100% = maximal ACh; activation, % at 3 µM; 360,000 tested, 0.4% active;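 active = activation above its plate's cutoff, the mean activation of sample wells plus 3 SD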
M5 antag: human M5 muscarinic receptor antagonists, primary screen, CHO cells, Fluo-8 calcium fluorescence. inhibition, % at 3 µM. 360,000 tested, 0.59% active. Muscarinic acetylcholine receptor M5 (Homo sapiens), P08912. CHO-hM5 cells, ACh EC80;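 active = inhibition above a per-plate cutoff, the mean of that plate's test compounds plus 3 SD, cut at about 27% in these data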;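 note: 0% = acetylcholine EC80 with DMSO and 100% = DMSO without agonist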
M4 ag: human M4 muscarinic receptor agonists, primary screen, CHO-K1 cells, Fluo-8 calcium fluorescence | activation, % at 3 µM | CHO-K1 hM4/Gqi5; vehicle 0%, full acetylcholine response 100% | 360,000 tested, 0.14% active | Muscarinic acetylcholine receptor M4 (Homo sapiens), P08173;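 active = activation above the run mean over all test wells plus 3 SD, cut at about 32% in these data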;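 note: peak over basal fluorescence ratio per well then scaled between controls; 0% = DMSO wells and 100% = acetylcholine at EC100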
Active calls of the source: *.

SMILES | CHRM4 antagonist | CHRM5 PAM | M5 ag | M4 PAM | M5 antag | M4 ag
CC(=O)c1ccc(-c2ccc(C(=O)NCC3CCCO3)o2)cc1 (stereo unspecified) | -2 | -2 | 1 | 7 | 7 | 4
Cc1ccc(CNC(=O)CN2C(=O)CSc3ccc(S(=O)(=O)N4CCC(C)CC4)cc32)cc1 | -1 | -5 | -7 | -2 | 8 | 1
CCSc1nncn1/N=C/c1ccc(OC)c(OC)c1 | 1 | 0 | -2 | 9 | -2 | 0
CCOC(=O)C1CCN(c2ncnc3c2cnn3-c2ccc(Cl)cc2)CC1 | -3 | 19* | 0 | 4 | -14 | 1
O=C(COC(=O)C1COc2ccccc2O1)NC(=O)Nc1ccc2c(c1)OCCO2 (stereo unspecified) | 0 | 1 | 0 | 23* | 0 | 2
CCCCN(C(=O)CCC(=O)Nc1cc(C)on1)C(C(=O)NC1CCCC1)c1ccccc1C (stereo unspecified) | 3 | -1 | -3 | -4 | 11 | -3
CN(CC(=O)Nc1ccccc1-c1ccccc1)Cc1ccccc1Cl | -12 | -3 | -2 | -10 | -20 | -1
O=C(CN(Cc1ccccc1)C(=O)c1csnn1)NCc1ccc2c(c1)OCO2 | -17 | 28* | 5 | 3 | 14 | 7
C=CCn1c(O)c(C2=c3ccccc3=NC2=O)c2ccccc21 | 50* | -1 | 8 | -13 | 20 | 12
Cc1ccc(N(CC(=O)NCc2ccc(F)cc2)C(=O)c2csnn2)c(C)c1 | -2 | -1 | -2 | -1 | 4 | 2
COc1cccc(C(=O)NNS(=O)(=O)c2ccccc2)c1 | -7 | -3 | 0 | -1 | 0 | 1
CC(C)NC(=O)/C(C#N)=C/c1ccc(N(C)C)o1 | 10 | -1 | 9 | 4 | -1 | 3
O=C(c1cc2sccc2n1Cc1ccccc1)N1CCN(c2nc3ccccc3s2)CC1 | 27* | -10 | -1 | -10 | 15 | 4
O=C(CNC(=O)Cc1ccccc1)N=Nc1c(O)n(Cc2ccc3c(c2)OCO3)c2ccccc12 | -18 | 11 | -4 | 21* | -4 | 1
CC(=O)c1cccc(N(CC(=O)NC2CCCCC2)C(=O)CCC(=O)Nc2nc(C)cs2)c1 | 5 | -2 | -2 | -2 | 17 | 1
CC(C)C[C@H](NC(=O)OC(C)(C)C)c1nnc(SCc2ccccc2)o1 | -1 | 0 | -5 | -3 | 0 | -4
CN(C)CC/C=C1\c2cc(F)ccc2CSc2ccccc21 | 97* | -18 | -2 | -17 | 98* | 11
Cc1ccc(-c2c[n+](CC(=O)N3c4ccccc4Sc4ccccc43)c3n2CCC3)cc1 | 99* | -21 | -8 | -17 | 100* | 0
CCc1cc(-c2n[nH]c(=S)n2-c2ccccc2C)cs1 | -16 | 7 | -5 | 31* | -1 | -3
CCC1(c2ccc(F)cc2)NC(=O)N(CC(=O)c2cc(C)n(C3CC3)c2C)C1=O (stereo unspecified) | -2 | -2 | 25* | 9 | 10 | 12
OC(c1cccc(OCc2ccccc2)c1)c1nnc(-c2ccccc2)o1 (stereo unspecified) | 18 | -26 | 1 | -13 | 28* | 14
O=C(Nc1ccc(F)cc1F)Nc1csc2ccccc12 | 6 | -31 | -2 | -13 | 33* | 12
COc1ccc(S(=O)(=O)N2CCC(N3CCN(Cc4ccccc4)CC3)CC2)cc1 | 46* | -15 | -11 | -19 | 45* | 1
CN(C)S(=O)(=O)c1ccc(C(=O)OCC(=O)Nc2cccnc2Cl)cc1 | -9 | 2 | 5 | 6 | 13 | 3
CCOc1ccc(CCN2C(=S)N([C@@H](Cc3ccc(O)cc3)CN3CCC[C@@H]3CN3C(=S)NC[C@@H]3CC(C)C)C[C@@H]2Cc2ccccc2)cc1 | -12 | 0 | -4 | 23* | -3 | 2
SMILES | CHRM4 antagonist | CHRM5 PAM | M5 ag | M4 PAM | M5 antag | M4 ag
CCN(CC)c1ccc(-c2sc(Nc3ccccc3)n[n+]2-c2ccc(F)cc2)cc1 | -4 | -11 | 20 | -6 | 26 | 22
NS(=O)(=O)c1ccc(NC(=O)CCC(=O)c2ccc(Cl)s2)cc1 | -9 | 5 | -3 | 24* | 0 | 0
CCOC(=O)c1c(-c2ccc(C)o2)csc1NC(=O)CN(C)CC(=O)Nc1ccc(C)cc1 | 31* | -6 | -3 | -21 | 15 | 6
CC(C)c1ccc(/C=C/C(=O)NC(=S)NN2CCOCC2)cc1 | -23 | -3 | -3 | 2 | 5 | 6
C/C(=N\OCc1ccc(C#N)cc1)c1ccc(S(=O)(=O)N(C)C)cc1 | 13 | -18 | 1 | -13 | 28* | 19
CC1(C)[C@H]2CC=C(CN3CCC(N4CCC(C(=O)N5CCCC5)CC4)CC3)[C@@H]1C2 | 56* | -6 | -17 | -50 | 8 | 1
COc1ccc(C(=O)N/N=C/c2cc(Br)ccc2O)cc1OC | -5 | 3 | -2 | 6 | -4 | 8
CC(C)c1ccc(NC(=O)NN2CCOCC2)cc1 | -4 | 3 | -2 | -5 | 0 | 1
Cc1cc(C)c(C)c(S(=O)(=O)N2CCN(c3ncnc4sc(C)c(C)c34)CC2)c1C | -5 | 1 | -3 | 8 | 7 | 1
CCC(C)(NC(=O)c1ccccc1)C(=O)O (stereo unspecified) | 22 | 9 | -2 | 31* | -2 | 1
CS(=O)CSc1nc2c(cc1C#N)CCCC2 (stereo unspecified) | 58* | -24 | -4 | -16 | 22 | 1
COc1cc(SC)ccc1C(=O)NCCc1c[nH]c2ccccc12 | 4 | -4 | -2 | -8 | 6 | 7
O=C(COC(=O)C1CCC(=O)N1)Nc1ccc(Oc2ccccc2)cc1 (stereo unspecified) | 3 | -4 | -1 | -1 | 6 | 1
Cc1ccc(C(=O)N2CCC3(CC2)NCCc2[nH]cnc23)cc1C | -1 | 0 | -1 | 17* | -8 | 3
COc1cc(F)ccc1-c1csc(C(C)(O)c2ccccc2)n1 (stereo unspecified) | -9 | -3 | -6 | -3 | 10 | -2
COc1ccccc1C(CNC(=O)c1cccc(S(=O)(=O)Nc2ccc(F)cc2)c1)N1CCCC1 (stereo unspecified) | 36* | -46 | -12 | -16 | 47* | 3
Cc1onc(-c2ccccc2)c1C(=O)Nc1nnc(-c2ccncc2)s1 | 4 | 14 | 10 | 31* | -15 | -1
